System: T1, OR6M1 T276K
T1 sequence (whole entry): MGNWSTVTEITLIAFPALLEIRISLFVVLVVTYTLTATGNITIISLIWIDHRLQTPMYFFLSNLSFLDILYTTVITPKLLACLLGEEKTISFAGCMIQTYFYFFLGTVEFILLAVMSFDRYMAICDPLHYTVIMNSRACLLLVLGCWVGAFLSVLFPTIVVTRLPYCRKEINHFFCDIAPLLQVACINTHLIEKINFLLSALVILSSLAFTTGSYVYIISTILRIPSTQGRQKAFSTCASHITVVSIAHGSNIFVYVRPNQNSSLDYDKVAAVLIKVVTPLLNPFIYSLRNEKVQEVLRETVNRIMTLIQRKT
Details: stereoisomer not certain
Method in brief: (§1)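 Each entry records the cell line, G-protein, co-transfected protein and tags used. Methods varied with the source, often transient luciferase assays in mammalian cell lines. A receptor–molecule pair is called responsive (active) if the original authors judged its signal statistically different from baseline and non-responsive (inactive) otherwise.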

Odorant receptor agonist call, inactive:
CC1=NC(C)C(C)S1 (stereo not drawn), CCC1OC(C)=C(O)C1=O (stereo not drawn), CCCCCCC=CCCC=O, CC1=C(O)C(=O)C(C)O1 (stereo not drawn), CCCC(S)CCOC(C)=O (stereo not drawn), CC1=C(O)C(=O)OC1C (stereo not drawn), Cc1cnc(C)c(C)n1, CCC1OC(=O)C(O)=C1C (stereo not drawn)

Target: T2, OR6N1 (Homo sapiens) (UniProt Q8NGY5)
T2 sequence (whole entry): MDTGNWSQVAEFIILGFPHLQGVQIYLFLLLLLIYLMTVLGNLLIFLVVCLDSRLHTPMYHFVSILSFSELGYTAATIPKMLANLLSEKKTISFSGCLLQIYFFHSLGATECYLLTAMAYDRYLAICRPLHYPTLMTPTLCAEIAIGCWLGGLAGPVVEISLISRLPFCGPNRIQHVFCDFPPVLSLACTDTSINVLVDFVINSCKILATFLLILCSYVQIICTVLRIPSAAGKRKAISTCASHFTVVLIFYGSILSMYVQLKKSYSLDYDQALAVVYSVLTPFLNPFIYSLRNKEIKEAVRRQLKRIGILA
Details: stereoisomer not certain
Method in brief: as §1

Odorant receptor agonist call, inactive:
CCCCCC(=O)C(C)C(C)=O (stereo not drawn), CC1=NC(C)C(C)S1 (stereo not drawn), CCCCC(S)C(C)CO (stereo not drawn), CCC1OC(C)=C(O)C1=O (stereo not drawn), CCCCCCC=CCCC=O, CC1=C(O)C(=O)C(C)O1 (stereo not drawn), CC(=O)c1c(C)c([N+](=O)[O-])c(C(C)(C)C)c([N+](=O)[O-])c1C, CCCC(S)CCOC(C)=O (stereo not drawn), CC1=C(O)C(=O)OC1C (stereo not drawn), Cc1cnc(C)c(C)n1, CCCCCC(S)C(C)CO (stereo not drawn), CC(CO)CS (stereo not drawn), CCC(S)C(C)CO (stereo not drawn), CCC1OC(=O)C(O)=C1C (stereo not drawn), CC1CCCCCCCCCCCCC(=O)C1 (stereo not drawn)

Target: T3, OR6N2 (Homo sapiens) (UniProt Q8NGY6)
T3 sequence (whole entry): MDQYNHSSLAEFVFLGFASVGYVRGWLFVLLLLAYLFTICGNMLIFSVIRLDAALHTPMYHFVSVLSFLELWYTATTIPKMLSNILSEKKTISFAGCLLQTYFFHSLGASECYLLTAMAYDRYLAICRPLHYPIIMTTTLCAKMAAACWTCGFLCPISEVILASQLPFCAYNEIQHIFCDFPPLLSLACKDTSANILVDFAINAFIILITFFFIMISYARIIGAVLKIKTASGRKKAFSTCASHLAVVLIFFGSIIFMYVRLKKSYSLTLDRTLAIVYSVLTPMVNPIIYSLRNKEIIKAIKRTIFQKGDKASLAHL
Details: stereoisomer not certain
Method in brief: as §1

Odorant receptor agonist call, inactive:
CCCCCC(=O)C(C)C(C)=O (stereo not drawn), CC1=NC(C)C(C)S1 (stereo not drawn), CCCCC(S)C(C)CO (stereo not drawn), CCC1OC(C)=C(O)C1=O (stereo not drawn), CCCCCCC=CCCC=O, CC1=C(O)C(=O)C(C)O1 (stereo not drawn), CC(=O)c1c(C)c([N+](=O)[O-])c(C(C)(C)C)c([N+](=O)[O-])c1C, CCCC(S)CCOC(C)=O (stereo not drawn), CC1=C(O)C(=O)OC1C (stereo not drawn), Cc1cnc(C)c(C)n1, CCCCCC(S)C(C)CO (stereo not drawn), CC(CO)CS (stereo not drawn), CCC(S)C(C)CO (stereo not drawn), CCC1OC(=O)C(O)=C1C (stereo not drawn), CC1CCCCCCCCCCCCC(=O)C1 (stereo not drawn)

Target: T4, OR6P1 (Homo sapiens) (UniProt Q8NGX9)
T4 sequence (whole entry): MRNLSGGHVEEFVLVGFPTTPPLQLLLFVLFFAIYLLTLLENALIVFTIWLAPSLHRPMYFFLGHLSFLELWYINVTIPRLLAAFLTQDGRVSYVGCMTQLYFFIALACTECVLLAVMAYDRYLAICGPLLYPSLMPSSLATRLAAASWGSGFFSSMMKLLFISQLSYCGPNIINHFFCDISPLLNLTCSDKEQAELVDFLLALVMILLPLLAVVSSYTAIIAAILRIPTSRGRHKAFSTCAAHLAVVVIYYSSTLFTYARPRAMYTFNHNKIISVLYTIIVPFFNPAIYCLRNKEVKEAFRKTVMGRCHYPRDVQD
Details: stereoisomer not certain
Method in brief: as §1

Odorant receptor agonist call, inactive:
CCCCCC(=O)C(C)C(C)=O (stereo not drawn), CC1=NC(C)C(C)S1 (stereo not drawn), CCCCC(S)C(C)CO (stereo not drawn), CCC1OC(C)=C(O)C1=O (stereo not drawn), CCCCCCC=CCCC=O, CC1=C(O)C(=O)C(C)O1 (stereo not drawn), CC(=O)c1c(C)c([N+](=O)[O-])c(C(C)(C)C)c([N+](=O)[O-])c1C, CCCC(S)CCOC(C)=O (stereo not drawn), CC1=C(O)C(=O)OC1C (stereo not drawn), Cc1cnc(C)c(C)n1, CCCCCC(S)C(C)CO (stereo not drawn), CC(CO)CS (stereo not drawn), CCC(S)C(C)CO (stereo not drawn), CCC1OC(=O)C(O)=C1C (stereo not drawn), CC1CCCCCCCCCCCCC(=O)C1 (stereo not drawn)

Target: T5, OR6Q1 (Homo sapiens) (UniProt Q8NGQ2)
T5 sequence (whole entry): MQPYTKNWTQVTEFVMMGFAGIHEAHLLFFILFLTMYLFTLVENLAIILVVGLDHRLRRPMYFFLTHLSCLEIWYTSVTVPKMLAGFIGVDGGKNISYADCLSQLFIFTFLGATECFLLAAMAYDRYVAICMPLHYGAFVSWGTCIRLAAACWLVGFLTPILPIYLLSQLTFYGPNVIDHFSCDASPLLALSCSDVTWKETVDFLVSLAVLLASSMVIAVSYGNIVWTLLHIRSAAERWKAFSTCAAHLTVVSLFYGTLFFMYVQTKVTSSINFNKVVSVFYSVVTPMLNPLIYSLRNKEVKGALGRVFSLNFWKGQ
Details: stereoisomer not certain
Method in brief: as §1

Odorant receptor agonist call, inactive:
CCCCCC(=O)C(C)C(C)=O (stereo not drawn), CC1=NC(C)C(C)S1 (stereo not drawn), CCCCC(S)C(C)CO (stereo not drawn), CCC1OC(C)=C(O)C1=O (stereo not drawn), CCCCCCC=CCCC=O, CC1=C(O)C(=O)C(C)O1 (stereo not drawn), CC(=O)c1c(C)c([N+](=O)[O-])c(C(C)(C)C)c([N+](=O)[O-])c1C, CCCC(S)CCOC(C)=O (stereo not drawn), CC1=C(O)C(=O)OC1C (stereo not drawn), Cc1cnc(C)c(C)n1, CCCCCC(S)C(C)CO (stereo not drawn), CC(CO)CS (stereo not drawn), CCC(S)C(C)CO (stereo not drawn), CCC1OC(=O)C(O)=C1C (stereo not drawn), CC1CCCCCCCCCCCCC(=O)C1 (stereo not drawn)

From the M2OR odorant receptor database
